An excerpt weighted towards active compounds, which were near 3.4% of everything screened.
PKD1 kinase inh: inhibitors of human PKD1 kinase, biochemical, fluorescence polarization; PKD1 kinase fluorescence polarization assay; 200,000 compounds, 0.056% hits; inhibition, % (concentration not given with the values); AID 797, 2007; Serine/threonine-protein kinase D1 (Homo sapiens), Q15139; in the data active means inhibition above about 50%
Target sequence (Q15139 whole entry, looked up): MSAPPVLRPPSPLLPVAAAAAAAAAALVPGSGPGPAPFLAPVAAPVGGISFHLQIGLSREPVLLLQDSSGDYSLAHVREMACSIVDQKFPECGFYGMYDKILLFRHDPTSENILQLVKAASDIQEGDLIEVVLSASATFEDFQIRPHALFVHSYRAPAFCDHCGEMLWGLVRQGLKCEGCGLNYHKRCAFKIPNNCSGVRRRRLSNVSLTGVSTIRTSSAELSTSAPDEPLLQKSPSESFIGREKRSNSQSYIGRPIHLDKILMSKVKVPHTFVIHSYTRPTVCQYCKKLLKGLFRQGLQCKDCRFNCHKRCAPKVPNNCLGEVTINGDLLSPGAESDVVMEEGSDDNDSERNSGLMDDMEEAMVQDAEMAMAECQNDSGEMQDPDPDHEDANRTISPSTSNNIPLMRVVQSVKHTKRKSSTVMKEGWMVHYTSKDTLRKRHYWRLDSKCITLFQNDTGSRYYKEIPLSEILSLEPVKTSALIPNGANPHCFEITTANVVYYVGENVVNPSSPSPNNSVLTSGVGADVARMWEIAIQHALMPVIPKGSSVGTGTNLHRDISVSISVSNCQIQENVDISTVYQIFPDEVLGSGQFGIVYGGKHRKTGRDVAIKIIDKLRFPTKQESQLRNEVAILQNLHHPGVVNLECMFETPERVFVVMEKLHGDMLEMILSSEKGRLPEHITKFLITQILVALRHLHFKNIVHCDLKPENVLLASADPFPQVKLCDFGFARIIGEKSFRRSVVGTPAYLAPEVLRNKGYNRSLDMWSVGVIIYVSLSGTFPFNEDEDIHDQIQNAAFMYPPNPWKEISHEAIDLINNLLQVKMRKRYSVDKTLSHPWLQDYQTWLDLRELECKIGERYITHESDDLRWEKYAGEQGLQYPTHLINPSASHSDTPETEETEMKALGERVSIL
Redox H2O2 prof: compounds producing H2O2 with reducing agent – biochemical, NIH compound library profiling, artefact control for MLSCN library redox annotation, primary screen. 200,000 compounds, 0.03% hits. DTT-dependent redox cycling H2O2, phenol red/HRP absorbance; 100% = 100 µM peroxide control, 0% = buffer. activation, % at 10 µM. AID 878, 2007;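 active means activation of at least 50% relative to the plate's high and low controls in the primary single-dose screen; inactive means activation below 50%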;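 further: compound incubated with DTT at 0.8 mM final as the reducing agent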
Mdm2 ligase inh: MDM2-luciferase reporter signal enhancers, primary screen, MDM2 E3 ligase inhibitor project, cell-based, luminescence, 1536-well. E3 ubiquitin-protein ligase Mdm2 (Homo sapiens), Q00987. cell-based MDM2 ubiquitination luciferase reporter, 2 h; 0 = plate control, 100 = twice control, blank-subtracted. signal enhancement, % at 5 µM. 210,000 compounds, 0.11% hits;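 active means signal enhancement of 30% or more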;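 further: luminescence tracks abundance of the self-degrading MDM2-luciferase fusion protein; higher signal means inhibition of MDM2 E3 ligase activity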
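System: stable MDM2–luciferase fusion reporter cells / Input: 2000 cells seeded into each well / Schedule: 4 h settle plus 2 h compound, 37 °C / Compound: single-point 5 µM / Buffer or medium: cells held in DMEM / Benchmarks: control and blank well means / Evaluation: percent signal gain over controls, blank-subtracted / Measured by: luciferase luminescence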
ROMK primary: ROMK potassium channel modulators, primary screen, cell-based, thallium flux, MLSMR library. 130,000 compounds, 2% hits. Tet-inducible ROMK, thallium flux fluorescence; actives lie on both sides. B-score at 10 µM. ATP-sensitive inward rectifier potassium channel 1 (Homo sapiens), P48048;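 active means signal ratio slope over the read window, or its plate-corrected B-score, at least 3 SD from the plate mean, either direction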;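 further: B-score of the F/F0 ratio slope over 7 to 12 s after thallium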
KCC2 mod: KCC2 cotransporter modulators, thallium flux, primary screen, cell-based, HEK293 KCC2, FluoZin-2 fluorescence, MLSMR. Solute carrier family 12 member 5 (Homo sapiens), Q9H2X9. KCC2 cells, thallium flux FluoZin-2 fluorescence. B-score of Tl+ flux slope (higher = more flux/activation; lower = inhibition) at 10 µM. 190,000 compounds, 2.2% hits. AID 1456, 2008;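 active means thallium flux slope and its plate-corrected score both differing from the plate sample mean at a set confidence after two filtering rounds, in either direction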;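 further: slope of fluorescence scaled to starting intensity during 10 to 20 s after thallium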
p97 inhibitor: inhibitors of human p97 ATPase, primary screen, biochemical; 220,000 compounds, 0.42% hits; inhibition, % at 8 µM; AID 1481, 2009; recombinant p97 ATPase, Kinase-Glo ATP luminescence, 3 h; Transitional endoplasmic reticulum ATPase (Homo sapiens), P55072; in the data active means inhibition above about 15%;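 further: 0% = DMSO vehicle and 100% = wells lacking enzyme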
* = called active by the depositor; i = inactive; nt = not tested or not shown.

SMILES	PKD1 kinase inh	Redox H2O2 prof	Mdm2 ligase inh	ROMK primary	KCC2 mod	p97 inhibitor
Cn1c(-c2sc3ccccc3c2Cl)n[nH]c1=S	-4	-2	-8	nt	13*	-5
COc1ccccc1Nc1ncc(-c2cccs2)s1	-5	-1	-8	-0.18	3.1*	2
N#Cc1nc(Cc2cccc3ccccc23)oc1N1CCC(C(N)=O)CC1	-5	2	-8	-1.5	-7.4*	0
O=c1nc(/C=C/c2cccn2-c2ccc([N+](=O)[O-])cc2)cc(C(F)(F)F)[nH]1	-3	0	-6	0.27	-1.4	-1
CCCCn1c(SC(C)C(N)=O)nc2cc(C(=O)OC)ccc2c1=O (centres undefined)	10	-5	-1	nt	9.8*	-8
O=c1c2ccccc2nc(-c2cccc(Cl)c2)n1O	4	2	-12	nt	18*	11
Fc1ccc(-c2cnn3c(-c4ccncc4)ccnc23)cc1	-8	-1	-51	0.55	-0.44	-1
Cc1onc(-c2ccccc2)c1NC(=O)N(CCC#N)Cc1cccs1	nt	nt	-12	-1	0.12	4
O=C(OCc1nc2ccccc2s1)c1cccc(S(=O)(=O)N2CCOCC2)c1	9	0	-33	nt	-5.1*	1
COc1ccc(/C=C2\SC(=S)N(CC(=O)N3CCN(C)CC3)C2=O)cc1	nt	nt	8	nt	-0.074	-11
CCn1c(SCC(=O)N2CCCc3ccccc32)nc2cccnc21	-8	-2	-4	3.1*	0.21	13
COCCn1c(SCC(=O)Nc2ccccc2OC)nc2c(oc3ccccc32)c1=O	-9	-1	-7	-1	-2.4	6
CC(C)C(=O)Nc1ncc(C(F)(F)F)cc1Cl	-5	3	-1	nt	0.13	5
COC(=O)C(Cc1ccc(O)cc1)NC(=O)c1ccccc1 (centres undefined)	-1	0	-16	-0.11	nt	3
CCN(C(=O)CN1CCOCC1)c1c(N)n(Cc2ccccc2)c(=O)[nH]c1=O	-3	0	-7	-0.51	0.63	3
CS(=O)(=O)N(CCc1ccccc1)CC(=O)N1CCCCC1	-1	-2	14	nt	-0.2	-6
Cc1c(Cl)cnc(NC(=O)COC(=O)Cc2coc3ccc4ccccc4c23)c1Cl	-2	0	nt	-2.3	-1.1	5
CCOc1cc(C)c(Cl)cc1S(=O)(=O)NCc1ccc2c(c1)OCO2	5	3	0	0.29	-0.2	-7
COC(=O)Nc1nc(-c2ccccc2)c(C(=O)c2ccc(Cl)cc2)s1	6	1	-10	2	0.42	-4
CC[C@@H]1C=C(C)C[C@H](C)C[C@H](OC)[C@H]2O[C@@](O)(C(=O)C(=O)N3CCCC[C@H]3C(=O)O[C@H](/C(C)=C/[C@@H]3CC[C@@H](O)[C@H](OC)C3)[C@H](C)[C@@H](O)CC1=O)[C@H](C)C[C@@H]2OC	-9	0	13	-3.6*	-0.64	-4
O=C1OCCC1Sc1nc2cc(Cl)ccc2n1Cc1ccccc1 (centres undefined)	4	-8	10	nt	2.5	0
COc1cc(/C=C(\C#N)c2nc3ccccc3[nH]2)c([N+](=O)[O-])cc1OCc1ccccc1	-9	-10	-15	-2.8	-4.5*	0
CC(=O)N1CCc2ccc(S(=O)(=O)Nc3ccccc3Cl)cc21	4	0	-9	-0.36	0.42	4
Cc1ccc(/C=N/n2c(-c3cccs3)n[nH]c2=S)cc1	-12	21	-18	nt	30*	-2
Cn1c(=O)oc2cc(S(=O)(=O)NCc3cccnc3)ccc21	nt	nt	-10	-1.3	-0.55	8
SMILES	PKD1 kinase inh	Redox H2O2 prof	Mdm2 ligase inh	ROMK primary	KCC2 mod	p97 inhibitor
O=c1c(-c2ccc(Cl)cc2)[n+]([O-])c2ccccc2n1O	-5	1	-6	-1	9.6*	-2
CC1(C)CC(=O)C2=C(C1)Nc1nc(SCCN3CCOCC3)[nH]c(=O)c1C2c1cccs1 (centres undefined)	1	1	31*	0.41	nt	-1
CCc1nnc(NC(=O)CSc2nnc(-c3cc4ccccc4cc3O)n2CCOC)s1	-8	-1	nt	nt	-0.24	17*
O=C(COc1ccc(-c2nnc(N3CCCCC3)c3ccccc23)cc1)N1CCCCC1	-9	1	-15	-3.2*	-2.1	-9
CCCCN(C(=O)Nc1ccc(OCC)cc1)C1CCN(C(C)=O)CC1	-6	1	-7	nt	0.65	-4
CC(NC(=O)C1CCCN(S(=O)(=O)c2cnc[nH]2)C1)c1ccccc1 (centres undefined)	-5	-2	-15	nt	-2.4	18*
CN1C(=S)N(c2cccnc2)C(=O)/C1=C\c1ccc(C(C)(C)C)cc1	-3	0	-16	-1.6	-0.15	5
Cc1cccc2cc(C#N)c(SCCN3CCCCC3)nc12	-5	-2	nt	-1.1	3.6*	1
COc1cccc2cc(C(=O)NCc3ccccn3)c(=O)oc12	-3	3	11	-0.73	0.4	-4
CCC(NC(=O)NCc1ccccc1)(C(F)(F)F)C(F)(F)F	4	0	-11	nt	0.17	5
N#CC1=C(N)SC(N)=C(C#N)C1CCc1ccccc1	6	1	-3	nt	-3.1*	1
Cc1c(NS(=O)(=O)c2cccs2)cccc1-c1nc2cccnc2s1	nt	nt	-9	nt	-0.46	3
CCCC(=Nc1ccccc1)C1=C(O)C(C(=O)OC)C(C)(C)CC1=O (centres undefined)	-5	0	-8	-0.48	-0.52	1
Cc1[nH]c2ccc(Cl)cc2c(=O)c1CN1CCCC1	2	0	35*	0.041	-1.4	3
CCCCn1c(-c2csc3c2CCC(C)C3)n[nH]c1=S (centres undefined)	0	-4	-11	nt	22*	1
N/C(=N\OC(=O)Oc1ccccc1)c1cccc([N+](=O)[O-])c1	-15	0	3	1	0.8	-2
O=C(Nc1ccccc1-c1ccccc1)c1cnccn1	15	1	-5	nt	0.17	2
COc1cccc(C(=O)NC(=S)Nc2ccc3c4c(cccc24)CC3)c1	-3	3	-29	nt	5*	-3
Cc1ccc(-c2csc(N3C(=N)SCC3=O)n2)cc1	nt	nt	nt	nt	0.91	6
